Each compound was assayed on Influenza A virus (assay: Antiviral activity against oseltamivir-resistant Influenza A virus A/WSN/1933(H1N1) infected in MDCK cells assessed as protection against virus-induced cytopathic effect after 48 hrs by CellTiter 96 AQueous Non-Radioactive cell proliferation assay).
Assay type: functional, organism-based
How it was run: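 Virus stock (100 TCID50, TCID50 set by serial dilution on MDCK and Reed–Müench) mixed 1:1 with inhibitor at varied concentrations, then used to infect MDCK cells (1 × 10^5 cells/mL) grown in DMEM with 10% FBS. Incubated 48 h, 37 °C, 5% CO2. CPE read by MTS-type reagent, 15 min, A490. EC50 from curve fit of % CPE vs concentration; mean ± SD of three experiments.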

Compared with `CCC(CC)[C@H](NC(C)=O)[C@@H]1C[C@@H](P(=O)(O)O)C[C@H]1NC(=N)N`, `CCOP(=O)(O)[C@@H]1C[C@@H]([C@@H](NC(C)=O)C(CC)CC)[C@H](NC(=N)N)C1` is 3.9-fold lower in EC50: 343 nM for the first, 88.7 nM for the second.

Compared with `CCC(CC)[C@H](NC(C)=O)[C@@H]1C=C(P(=O)(O)O)C[C@H]1NC(=N)N`, `CCOP(=O)(O)C1=C[C@@H]([C@@H](NC(C)=O)C(CC)CC)[C@H](NC(=N)N)C1` is 2.6-fold lower in EC50: 50.3 nM for the first, 19.1 nM for the second. The second is the more potent here.

First: CCCCCCOP(=O)(O)[C@@H]1C[C@@H]([C@@H](NC(C)=O)C(CC)CC)[C@H](NC(=N)N)C1
Second: CCCCCCOP(=O)(O)[C@H]1C[C@@H](NC(=N)N)[C@H]([C@@H](NC(C)=O)C(CC)CC)[C@@H]1O
The EC50 of the first is 2.3-fold higher: 43.2 nM for the first, 18.6 nM for the second.

Going from `CCCCCCOP(=O)(O)C1=C[C@@H]([C@@H](NC(C)=O)C(CC)CC)[C@H](NC(=N)N)C1` to `CCOP(=O)(O)[C@H]1C[C@@H](NC(=N)N)[C@H]([C@@H](NC(C)=O)C(CC)CC)[C@@H]1O`, the EC50 rises from 18.5 nM to 66.5 nM (3.6-fold).

First: CCC(CC)[C@H](NC(C)=O)[C@@H]1[C@H](O)[C@@H](P(=O)(O)O)C[C@H]1NC(=N)N
Second: CCC(CC)[C@H](NC(C)=O)[C@@H]1[C@H](O)[C@@H](C(=O)O)C[C@H]1NC(=N)N [PERAMIVIR ANHYDROUS]
The EC50 of the first is 170-fold higher: 260 nM for the first, 1.5 nM for the second. The second is the more potent here.

Going from `CCC(CC)O[C@@H]1C=C(C(=O)O)C[C@H](N)[C@H]1NC(C)=O` [OSELTAMIVIR CARBOXYLATE] to `CC(=O)N[C@H]1[C@H]([C@H](O)[C@H](O)CO)OC(C(=O)O)=C[C@@H]1NC(=N)N` [ZANAMIVIR], the EC50 rises from 5.5 nM to 16.3 nM (3-fold).

— ChEMBL document CHEMBL3817747 (J Med Chem, 2016)
